According to ChEMBL document CHEMBL2086227, “Synthesis and evaluation of anticonvulsant and antidepressant activities of 5-alkoxytetrazolo[1,5-c]thieno[2,3-e]pyrimidine derivatives” (Eur J Med Chem, 2012):
Calls of active or inactive are those of the source. The calls are words filed in the database; no cut-off is given here.

Assays:
[1] = system: Mus musculus; experiment: Anticonvulsant activity in Kunming mouse assessed as protection against maximal electroshock-induced seizure at 30 mg/kg, ip; assay type: functional, organism-based; design: dose 30 mg/kg
Summary of the method: (§1)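 Mice held on a 12-h light/dark cycle at 23 ± 2 °C with free food and water. Compounds were given ip as suspensions in aqueous Tween 80 (3% v/v, 0.9% NaCl) at 0.05 mL/20 g body weight. The maximal electroshock test was scored as number of animals protected over number tested.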

[2] = system: Mus musculus; experiment: Anticonvulsant activity in Kunming mouse assessed as protection against maximal electroshock-induced seizure at 100 mg/kg, ip; assay type: functional, organism-based; design: dose 100 mg/kg; summary of the method: as §1
[3] = system: Mus musculus; experiment: Anticonvulsant activity in Kunming mouse assessed as protection against maximal electroshock-induced seizure at 300 mg/kg, ip; assay type: functional, organism-based; design: dose 300 mg/kg; summary of the method: as §1
[4] = system: Mus musculus; experiment: Antidepressant activity in Kunming mouse assessed as decrease in immobility time at 100 mg/kg, ip measured for last 4 mins of 6 mins test after 30 mins post dose by forced swimming test relative to control; assay type: functional; design: scale not given: the % may be the effect or the level left; details: route intraperitoneal
Summary of the method: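 Mice were dosed ip with compounds at 100 mg/kg, suspended in 3% Tween 80 in 0.9% NaCl (0.05 mL/20 g); controls got 3% aqueous Tween 80. After 30 min each mouse was placed in a water-filled cylinder (water depth 10 cm, 23–25 °C) for 6 min. Upright floating with only slight movements was scored as immobility, timed over the last 4 min. Mean ± S.E.M., n = 8.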

[5] = system: Mus musculus; experiment: Toxicity in Kunming mouse assessed as increase in locomotor activity at 100 mg/kg, ip administered 60 mins prior to test measured for 3 mins by open-field test; assay type: organism-based; design: dose 100 mg/kg, route intraperitoneal; details: in vivo, 0.05 h
Summary of the method: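 Open-field exploratory activity was recorded for 3 min, starting 60 min after ip dosing in 3% Tween 80/0.9% NaCl vehicle. Counts were taken for locomotion (line crossings), rearing (standing on hind legs) and grooming, and compared with a vehicle control group.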

In the case of `Cc1ccc(Oc2nc3ccsc3c3nnnn23)cc1`, the Activity [1] is reported as “inactive”, the Activity [2] is reported as “inactive” and the Activity [3] is reported as “inactive”. The Activity [4] was 36.6%.

Work on `CNCCC(Oc1ccc(C(F)(F)F)cc1)c1ccccc1` (stereo not drawn) [FLUOXETINE] yielded an Activity [4] of 58.09%.

In the case of `Nc1ccccc1Oc1nc2ccsc2c2nnnn12`, the Activity [1] is reported as “inactive”, the Activity [3] is reported as “Active” and the Activity [4] is reported as 22.8%.

In the case of `COc1ccc(Oc2nc3ccsc3c3nnnn23)cc1`, the Activity [1] is reported as “inactive”, the Activity [2] is reported as “inactive” and the Activity [3] is reported as “inactive”. For the same molecule, the Activity [4] was 46.18%.

In the case of `COc1cccc(Oc2nc3ccsc3c3nnnn23)c1`, the Activity [1] is reported as “inactive”, the Activity [2] is reported as “inactive” and the Activity [3] is reported as “inactive”. It also gave an Activity [4] of 37.41%.

With `c1cnc2c(Oc3nc4ccsc4c4nnnn34)cccc2c1` the Activity [1] was “inactive”, the Activity [2] was “inactive” and the Activity [3] was “inactive”. It also gave an Activity [4] of 23.62%.

With `Cc1cccc(Oc2nc3ccsc3c3nnnn23)c1` the Activity [1] was “inactive”, the Activity [2] was “inactive” and the Activity [3] was “inactive”. It also gave an Activity [4] of 39.04%.

For `c1ccc(Oc2nc3ccsc3c3nnnn23)cc1`, the Activity [1] was “inactive”, the Activity [2] was “inactive” and the Activity [4] was 26.46%.

With `Clc1cccc(Oc2nc3ccsc3c3nnnn23)c1` the Activity [1] was “inactive”, the Activity [2] was “inactive” and the Activity [3] was “inactive”. It also gave an Activity [4] of 15.42%.

`c1ccc2c(Oc3nc4ccsc4c4nnnn34)cccc2c1` was tested, and the Activity [1] was “inactive”, the Activity [2] was “inactive” and the Activity [3] was “inactive”. For the same molecule, the Activity [4] was 9.25%.

For `Fc1cccc(Oc2nc3ccsc3c3nnnn23)c1`, the Activity [1] was “inactive”, the Activity [2] was “inactive” and the Activity [3] was “inactive”. For the same molecule, the Activity [4] was 25.73%.

In the case of `Cc1ccccc1Oc1nc2ccsc2c2nnnn12`, the Activity [1] is reported as “inactive”, the Activity [2] is reported as “inactive” and the Activity [3] is reported as “inactive”. For the same molecule, the Activity [4] was 36.44%.

With `COc1ccccc1Oc1nc2ccsc2c2nnnn12` the Activity [1] was “inactive”, the Activity [2] was “inactive” and the Activity [3] was “inactive”. It also gave an Activity [4] of 26.05%.

With `Nc1cccc(Oc2nc3ccsc3c3nnnn23)c1` the Activity [1] was “inactive”, the Activity [2] was “inactive” and the Activity [4] was 27.59%.

With `FC(F)(F)c1ccc(Oc2nc3ccsc3c3nnnn23)cc1` the Activity [1] was “inactive”, the Activity [2] was “inactive” and the Activity [3] was “inactive”. For the same molecule, the Activity [4] was 25.16%.

For `Clc1ccc(Oc2nc3ccsc3c3nnnn23)cc1`, the Activity [1] was “inactive”, the Activity [2] was “inactive” and the Activity [3] was “inactive”. It also gave an Activity [4] of 35.63%.

For `Clc1ccc(Oc2nc3ccsc3c3nnnn23)c(Cl)c1`, the Activity [1] was “inactive”, the Activity [2] was “inactive” and the Activity [3] was “inactive”. The Activity [4] was 51.62% and the Activity [5] was “Non-toxic”.

In the case of `Clc1ccccc1Oc1nc2ccsc2c2nnnn12`, the Activity [1] is reported as “inactive”, the Activity [2] is reported as “inactive” and the Activity [3] is reported as “inactive”. It also gave an Activity [4] of 40.17%.

With `Fc1ccccc1Oc1nc2ccsc2c2nnnn12` the Activity [1] was “inactive”, the Activity [2] was “inactive” and the Activity [3] was “inactive”. For the same molecule, the Activity [4] was 9.33%.

`Brc1ccc(Oc2nc3ccsc3c3nnnn23)cc1` was tested, and the Activity [1] was “inactive”, the Activity [3] was “Active” and the Activity [4] was 10.06%.

`Fc1ccc(Oc2nc3ccsc3c3nnnn23)cc1` was tested, and the Activity [1] was “inactive”, the Activity [2] was “inactive” and the Activity [3] was “inactive”. The Activity [4] was 18.18%.
